The results in this text go back to PubChem BioAssay AID588479 (NMMLSC, 2011).

Structures are written as SMILES. Inconclusive results are not listed. Activity calls are given as the source filed them.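 The calls were made as follows: active = eight-GTPase mean potency score over 50, needing half-effect dose up to 10 µM and response span 30% or more; inconclusive = no clear call, values can overlap the other calls; inactive = the rest.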

Holding throughout (test): inhibitors of GTP binding to eight small GTPases, SAR follow-up, biochemical, round 1 SAR, Mg buffer, multiplex flow cytometry (AID 588479)
One experiment has as its target RasACT. Conditions: multiplex GST-GTPase beads, Bodipy-GTP binding, constitutively active. Put shortly: (§1)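 Test system: Multiplexed GST-tagged GTPases (Rab7, H-Ras, Rac, Rho, Cdc42) on colour-coded beads | Compound dosing: Nine-point compound series, 1:3 steps, 10 nM to 100 µM | Timing: Beads, compound and labeled GTP incubated 40–45 min at 4 °C | Detection: Flow cytometry, green median fluorescence per bead | Measure: Normalized response, EC50 by four-parameter fit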

In another experiment the target is RacACT. Conditions: multiplex GST-GTPase beads, Bodipy-GTP binding, constitutively active; for response, lower = inhibition: at 100 µM (top of the series). In a few lines:
as §1

The next experiment has as its target Cdc42WT. Conditions: multiplex GST-GTPase beads, Bodipy-GTP binding, wild type; for response, lower = inhibition: at 100 µM (top of the series). Put shortly: as §1
The target in another experiment is RacWT. Conditions: multiplex GST-GTPase beads, Bodipy-GTP binding, wild type; for response, lower = inhibition: at 100 µM (top of the series). In a few lines:
as §1

Another experiment concerns the target Cdc42ACT. Conditions: multiplex GST-GTPase beads, Bodipy-GTP binding, constitutively active; for response, lower = inhibition: at 100 µM (top of the series). In a few lines:
as §1

A further experiment deals with RhoWT. Conditions: multiplex GST-GTPase beads, Bodipy-GTP binding, wild type; for response, lower = inhibition: at 100 µM (top of the series). In a few lines: as §1

By EC50 is commonly meant the midpoint of the concentration-response curve. Take `CC1(C)Cc2c(sc(NC(=S)Nc3ccccc3)c2C(=O)O)CO1`: the concentration for a half-maximal effect (EC50) at RasACT is 1780 nM. In addition, the “response, lower = inhibition” value on RacACT, at Cdc42WT, on RacWT, on Cdc42ACT and on RhoWT was “inactive” each time.

`CC1(C)Cc2c(sc(NC(=O)Cc3ccccc3)c2C(=O)O)CO1`: the “response, lower = inhibition” value at RacACT, at Cdc42WT, on RacWT, at Cdc42ACT and on RhoWT was “inactive” in each case.

For `Cc1ccc(NC(=O)Nc2sc3c(c2C(=O)O)CCN(C)C3)cc1`, the “response, lower = inhibition” value at RacACT, at Cdc42WT, on RacWT, at Cdc42ACT and on RhoWT was “inactive” each time.

Turning to `CC1(C)CCc2sc(NC(=S)NC(=O)c3ccccc3)c(C(=O)O)c2C1`, the EC50 on RacACT is 109 nM; on Cdc42WT, 99 nM; at RacWT it was 89 nM; at Cdc42ACT, 106 nM; on RhoWT, 81 nM.

`CC1(C)Cc2c(sc(NC(=S)NC(=O)c3cccc(F)c3)c2C(=O)O)CO1`: the EC50 on RacACT is 466 nM; at Cdc42WT, 493 nM; on RacWT, 471 nM; on Cdc42ACT it was 465 nM; at RhoWT it was 499 nM.

Turning to `CCOC(=O)c1c(NC(=O)Nc2ccc(C)cc2)sc2c1CCN(C)C2`, the “response, lower = inhibition” value on Cdc42ACT was “inactive”.

Regarding `CC1(C)Cc2c(sc(NC(=S)NC(=O)c3cccc(Br)c3)c2C(=O)O)CO1`, the “response, lower = inhibition” value at RacACT, at Cdc42WT, on RacWT, at Cdc42ACT and at RhoWT was “inactive” each time.

For `CCOC(=O)c1c(N)sc2ccccc12`, the “response, lower = inhibition” value on RacACT, on Cdc42WT, on RacWT, on Cdc42ACT and on RhoWT was “inactive” each time.

For `CC1(C)Cc2c(sc(NC(=S)NC(=O)c3ccccc3F)c2C(=O)O)CO1`, the EC50 is 59 nM at RacACT; 64 nM on Cdc42WT; 58 nM at RacWT; 60 nM at Cdc42ACT; 65 nM on RhoWT.

As for `COc1ccc(C(=O)NC(=S)Nc2sc3c(c2C(=O)O)CC(C)(C)OC3)cc1`, the EC50 at RacACT is 142 nM; on Cdc42WT, 127 nM; on RacWT, 133 nM; at Cdc42ACT, 143 nM; at RhoWT, 139 nM.

As for `COc1cccc(C(=O)NC(=S)Nc2sc3c(c2C(=O)O)CC(C)(C)OC3)c1`, the EC50 on RacACT was 122 nM; at Cdc42WT, 118 nM; on RacWT, 141 nM; on Cdc42ACT, 122 nM; on RhoWT, 111 nM.

On to `COC(=O)c1c(N)sc2c1CC(C)(C)OC2`, for which the “response, lower = inhibition” value at Cdc42ACT was “inactive”.

For the compound `CC1(C)Cc2c(sc(NC(=S)NC(=O)c3ccccc3Br)c2C(=O)O)CO1`, the results for the EC50 on RacACT, on Cdc42WT and on RhoWT were 71 nM, 69 nM and 70 nM, respectively. Moreover, the “response, lower = inhibition” value at RacWT and on Cdc42ACT was “inactive” throughout.

Consider `CCOC(=O)c1c(NC(=O)Nc2ccc(F)cc2)sc2c1CCN(C)C2`, for which the “response, lower = inhibition” value on Cdc42ACT is “inactive”.

Regarding `CC1(C)Cc2c(sc(NC(=S)NC(=O)c3ccc(Br)cc3)c2C(=O)O)CO1`, the concentration giving a half-maximal response (EC50) on RacACT was 204 nM; at Cdc42WT, 154 nM; at RacWT, 214 nM; at Cdc42ACT, 170 nM; at RhoWT, 280 nM.
